What follows are compounds tested on M14 (assay: Growth inhibition of human M14 cells assessed as cell growth at 10 uM incubated for 48 hrs by sulforhodamine B assay relative to control). Settings: read-out: Activity.
Type: functional
Summary of the method: (§1)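 Submitted to the NCI Developmental Therapeutics Program for the NCI60 human tumour cell line panel. First screen at a single 10 µM concentration. Read-out is growth relative to untreated control cells set at 100%.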

Question: For `CC(=O)c1ccc2c(N)c(C(=O)Nc3ccccc3)sc2n1`, which growth at 10 µM is on record?
Answer: 109%

What follows are compounds tested on NCI-H460 (assay: Growth inhibition of human NCI-H460 cells assessed as cell growth at 10 uM incubated for 48 hrs by sulforhodamine B assay relative to control). Settings: read-out: Activity.
Type: functional
Summary of the method: as §1

Question: With `CC(=O)c1ccc2c(N)c(C(=O)Nc3ccccc3)sc2n1` as the compound, how does the growth at 10 µM read?
Answer: 101%

These compounds were tested on SN12C (assay: Growth inhibition of human SN12C cells assessed as cell growth at 10 uM incubated for 48 hrs by sulforhodamine B assay relative to control). Settings: read-out: Activity.
Type: functional
Summary of the method: (§2)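 Run by the NCI Developmental Therapeutics Program as part of its 60-line human tumour panel. Each compound tested at a single 10 µM dose. Growth expressed as % relative to untreated control cells (100%).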

Question: For `CC(=O)c1ccc2c(N)c(C(=O)Nc3ccccc3)sc2n1`, which growth at 10 µM is on record?
Answer: 110%

These compounds were tested on HL-60(TB) (assay: Growth inhibition of human HL-60(TB) cells assessed as cell growth at 10 uM incubated for 48 hrs by sulforhodamine B assay relative to control). Settings: read-out: Activity.
Type: functional
Summary of the method: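 Screened by the NCI Developmental Therapeutics Program on its panel of 60 human tumour cell lines. Compounds were first tested at a single 10 µM dose, and compounds active there went to dose-response curves. Growth is expressed relative to untreated control (100%). GI50 (50% of maximal proliferation inhibition) and TGI (total growth inhibition) were derived from the dose-response data.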

Question: How did the growth at 10 µM turn out when `CC(=O)c1ccc2c(N)c(C(=O)Nc3ccccc3)sc2n1` was run?
Answer: 108%

What follows are compounds tested on KM12 (assay: Growth inhibition of human KM12 cells assessed as cell growth at 10 uM incubated for 48 hrs by sulforhodamine B assay relative to control). Settings: read-out: Activity.
Type: functional
Summary of the method: as §1

Question: How did the growth at 10 µM turn out when `CC(=O)c1ccc2c(N)c(C(=O)Nc3ccccc3)sc2n1` was run?
Answer: 110%

The compounds below were run on MDA-MB-435 (assay: Growth inhibition of human MDA-MB-435 cells assessed as cell growth at 10 uM incubated for 48 hrs by sulforhodamine B assay relative to control). Settings: read-out: Activity.
Type: functional
Summary of the method: as §1

Question: `CC(=O)c1ccc2c(N)c(C(=O)Nc3ccccc3)sc2n1` was tested. Which growth at 10 µM did it give?
Answer: 106%

These compounds were tested on CCRF-CEM (assay: Growth inhibition of human CCRF-CEM cells assessed as cell growth at 10 uM incubated for 48 hrs by sulforhodamine B assay relative to control). Settings: read-out: Activity.
Type: functional
Summary of the method: (§3)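 NCI Developmental Therapeutics Program NCI60 panel. Compounds that were active in the 10 µM one-dose screen went on to dose–response testing. Growth at each concentration is expressed relative to untreated control (100%). GI50 (concentration giving 50% of maximal inhibition of proliferation) and TGI (concentration giving total growth inhibition) were derived from the curves.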

Question: With `CC(=O)c1ccc2c(N)c(C(=O)Nc3ccccc3)sc2n1` as the compound, how does the growth at 10 µM read?
Answer: 101%

Each compound was assayed on SNB-75 (assay: Growth inhibition of human SNB-75 cells assessed as cell growth at 10 uM incubated for 48 hrs by sulforhodamine B assay relative to control). Settings: read-out: Activity.
Type: functional
Summary of the method: as §2

Question: Which growth at 10 µM does the source give for `CC(=O)c1ccc2c(N)c(C(=O)Nc3ccccc3)sc2n1` here?
Answer: 99.5%

The compounds below were run on RXF 393 (assay: Growth inhibition of human RXF 393 cells assessed as cell growth at 10 uM incubated for 48 hrs by sulforhodamine B assay relative to control). Settings: read-out: Activity.
Type: functional
Summary of the method: as §2

Question: With `CC(=O)c1ccc2c(N)c(C(=O)Nc3ccccc3)sc2n1` as the compound, how does the growth at 10 µM read?
Answer: 100%

Each compound was assayed on IGROV-1 (assay: Growth inhibition of human IGROV-1 cells assessed as cell growth at 10 uM incubated for 48 hrs by sulforhodamine B assay relative to control). Settings: read-out: Activity.
Type: functional
Summary of the method: as §1

Question: Which growth at 10 µM does the source give for `CC(=O)c1ccc2c(N)c(C(=O)Nc3ccccc3)sc2n1` here?
Answer: 113%

What follows are compounds tested on SF-539 (assay: Growth inhibition of human SF-539 cells assessed as cell growth at 10 uM incubated for 48 hrs by sulforhodamine B assay relative to control). Settings: read-out: Activity.
Type: functional
Summary of the method: as §2

Question: `CC(=O)c1ccc2c(N)c(C(=O)Nc3ccccc3)sc2n1` was tested. Which growth at 10 µM did it give?
Answer: 97%

What follows are compounds tested on SK-MEL-5 (assay: Growth inhibition of human SK-MEL-5 cells assessed as cell growth at 10 uM incubated for 48 hrs by sulforhodamine B assay relative to control). Settings: read-out: Activity.
Type: functional
Summary of the method: as §2

Question: Which growth at 10 µM does the source give for `CC(=O)c1ccc2c(N)c(C(=O)Nc3ccccc3)sc2n1` here?
Answer: 98.5%

These compounds were tested on MDA-MB-468 (assay: Growth inhibition of human MDA-MB-468 cells assessed as cell growth at 10 uM incubated for 48 hrs by sulforhodamine B assay relative to control). Settings: read-out: Activity.
Type: functional
Summary of the method: as §1

Question: For `CC(=O)c1ccc2c(N)c(C(=O)Nc3ccccc3)sc2n1`, which growth at 10 µM is on record?
Answer: 87.4%

These compounds were tested on SF-295 (assay: Growth inhibition of human SF-295 cells assessed as cell growth at 10 uM incubated for 48 hrs by sulforhodamine B assay relative to control). Settings: read-out: Activity.
Type: functional
Summary of the method: as §2

Question: With `CC(=O)c1ccc2c(N)c(C(=O)Nc3ccccc3)sc2n1` as the compound, how does the growth at 10 µM read?
Answer: 108%

These compounds were tested on A549 (assay: Growth inhibition of human A549/ATCC cells assessed as cell growth at 10 uM incubated for 48 hrs by sulforhodamine B assay relative to control). Settings: read-out: Activity.
Type: functional
Summary of the method: as §3

Question: `CC(=O)c1ccc2c(N)c(C(=O)Nc3ccccc3)sc2n1` was tested. Which growth at 10 µM did it give?
Answer: 89%

These compounds were tested on NCI-H226 (assay: Growth inhibition of human NCI-H226 cells assessed as cell growth at 10 uM incubated for 48 hrs by sulforhodamine B assay relative to control). Settings: read-out: Activity.
Type: functional
Summary of the method: as §1

Question: For `CC(=O)c1ccc2c(N)c(C(=O)Nc3ccccc3)sc2n1`, which growth at 10 µM is on record?
Answer: 93.4%

These compounds were tested on NCI/ADR-RES (assay: Growth inhibition of human NCI/ADR-RES cells assessed as cell growth at 10 uM incubated for 48 hrs by sulforhodamine B assay relative to control). Settings: read-out: Activity.
Type: functional
Summary of the method: as §1

Question: `CC(=O)c1ccc2c(N)c(C(=O)Nc3ccccc3)sc2n1` was tested. Which growth at 10 µM did it give?
Answer: 103%

What follows are compounds tested on NCI-H322M (assay: Growth inhibition of human NCI-H322M cells assessed as cell growth at 10 uM incubated for 48 hrs by sulforhodamine B assay relative to control). Settings: read-out: Activity.
Type: functional
Summary of the method: as §1

Question: `CC(=O)c1ccc2c(N)c(C(=O)Nc3ccccc3)sc2n1` was tested. Which growth at 10 µM did it give?
Answer: 114%

What follows are compounds tested on SK-MEL-28 (assay: Growth inhibition of human SK-MEL-28 cells assessed as cell growth at 10 uM incubated for 48 hrs by sulforhodamine B assay relative to control). Settings: read-out: Activity.
Type: functional
Summary of the method: as §2

Question: For `CC(=O)c1ccc2c(N)c(C(=O)Nc3ccccc3)sc2n1`, which growth at 10 µM is on record?
Answer: 108%

The compounds below were run on OVCAR-5 (assay: Growth inhibition of human OVCAR-5 cells assessed as cell growth at 10 uM incubated for 48 hrs by sulforhodamine B assay relative to control). Settings: read-out: Activity.
Type: functional
Summary of the method: as §2

Question: How did the growth at 10 µM turn out when `CC(=O)c1ccc2c(N)c(C(=O)Nc3ccccc3)sc2n1` was run?
Answer: 113%

What follows are compounds tested on Hs-578T (assay: Growth inhibition of human Hs-578T cells assessed as cell growth at 10 uM incubated for 48 hrs by sulforhodamine B assay relative to control). Settings: read-out: Activity.
Type: functional
Summary of the method: as §1

Question: How did the growth at 10 µM turn out when `CC(=O)c1ccc2c(N)c(C(=O)Nc3ccccc3)sc2n1` was run?
Answer: 106%

What follows are compounds tested on HOP-92 (assay: Growth inhibition of human HOP-92 cells assessed as cell growth at 10 uM incubated for 48 hrs by sulforhodamine B assay relative to control). Settings: read-out: Activity.
Type: functional
Summary of the method: as §1

Question: `CC(=O)c1ccc2c(N)c(C(=O)Nc3ccccc3)sc2n1` was tested. Which growth at 10 µM did it give?
Answer: 74%

Each compound was assayed on MOLT-4 (assay: Growth inhibition of human MOLT-4 cells assessed as cell growth at 10 uM incubated for 48 hrs by sulforhodamine B assay relative to control). Settings: read-out: Activity.
Type: functional
Summary of the method: as §1

Question: `CC(=O)c1ccc2c(N)c(C(=O)Nc3ccccc3)sc2n1` was tested. Which growth at 10 µM did it give?
Answer: 107%

What follows are compounds tested on HCT-15 (assay: Growth inhibition of human HCT-15 cells assessed as cell growth at 10 uM incubated for 48 hrs by sulforhodamine B assay relative to control). Settings: read-out: Activity.
Type: functional
Summary of the method: as §1

Question: Which growth at 10 µM does the source give for `CC(=O)c1ccc2c(N)c(C(=O)Nc3ccccc3)sc2n1` here?
Answer: 96.7%

What follows are compounds tested on UACC-62 (assay: Growth inhibition of human UACC-62 cells assessed as cell growth at 10 uM incubated for 48 hrs by sulforhodamine B assay relative to control). Settings: read-out: Activity.
Type: functional
Summary of the method: as §2

Question: For `CC(=O)c1ccc2c(N)c(C(=O)Nc3ccccc3)sc2n1`, which growth at 10 µM is on record?
Answer: 115%

Each compound was assayed on A498 (assay: Growth inhibition of human A498 cells assessed as cell growth at 10 uM incubated for 48 hrs by sulforhodamine B assay relative to control). Settings: read-out: Activity.
Type: functional
Summary of the method: as §3

Question: `CC(=O)c1ccc2c(N)c(C(=O)Nc3ccccc3)sc2n1` was tested. Which growth at 10 µM did it give?
Answer: 70.3%

These compounds were tested on OVCAR-3 (assay: Growth inhibition of human OVCAR-3 cells assessed as cell growth at 10 uM incubated for 48 hrs by sulforhodamine B assay relative to control). Settings: read-out: Activity.
Type: functional
Summary of the method: as §2

Question: `CC(=O)c1ccc2c(N)c(C(=O)Nc3ccccc3)sc2n1` was tested. Which growth at 10 µM did it give?
Answer: 119%

Each compound was assayed on HOP-62 (assay: Growth inhibition of human HOP-62 cells assessed as cell growth at 10 uM incubated for 48 hrs by sulforhodamine B assay relative to control). Settings: read-out: Activity.
Type: functional
Summary of the method: as §1

Question: For `CC(=O)c1ccc2c(N)c(C(=O)Nc3ccccc3)sc2n1`, which growth at 10 µM is on record?
Answer: 102%

Each compound was assayed on HCT-116 (assay: Growth inhibition of human HCT-116 cells assessed as cell growth at 10 uM incubated for 48 hrs by sulforhodamine B assay relative to control). Settings: read-out: Activity.
Type: functional
Summary of the method: as §1

Question: With `CC(=O)c1ccc2c(N)c(C(=O)Nc3ccccc3)sc2n1` as the compound, how does the growth at 10 µM read?
Answer: 108%

These compounds were tested on PC-3 (assay: Growth inhibition of human PC-3 cells assessed as cell growth at 10 uM incubated for 48 hrs by sulforhodamine B assay relative to control). Settings: read-out: Activity.
Type: functional
Summary of the method: as §2

Question: How did the growth at 10 µM turn out when `CC(=O)c1ccc2c(N)c(C(=O)Nc3ccccc3)sc2n1` was run?
Answer: 97.4%

Each compound was assayed on UACC-257 (assay: Growth inhibition of human UACC-257 cells assessed as cell growth at 10 uM incubated for 48 hrs by sulforhodamine B assay relative to control). Settings: read-out: Activity.
Type: functional
Summary of the method: as §2

Question: How did the growth at 10 µM turn out when `CC(=O)c1ccc2c(N)c(C(=O)Nc3ccccc3)sc2n1` was run?
Answer: 102%

The compounds below were run on UO-31 (assay: Growth inhibition of human UO-31 cells assessed as cell growth at 10 uM incubated for 48 hrs by sulforhodamine B assay relative to control). Settings: read-out: Activity.
Type: functional
Summary of the method: as §2

Question: For `CC(=O)c1ccc2c(N)c(C(=O)Nc3ccccc3)sc2n1`, which growth at 10 µM is on record?
Answer: 103%

— ChEMBL document CHEMBL4715736, “Identification of anticancer agents based on the thieno[2,3-b]pyridine and 1H-pyrazole molecular scaffolds” (2016)
